Values after ≈ are worked out from the molar mass of the structure shown.
Experiments:
Assay type in all cases: functional
Details in all cases: read-out: ED50 (the source's name)
[1] = test system: A549; experiment: Cytotoxicity against human A549 cells
How it was run: (§1)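 In vitro cytotoxicity against cultured human tumour cell lines: A549 (lung adenocarcinoma) and HT-29 (colon adenocarcinoma), both obtained from a cell-line collection.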

[2] = test system: P388; experiment: Cytotoxicity against mouse P388 cells
How it was run: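 Murine P-388 lymphocytic leukaemia cells, supplied by an academic laboratory, were exposed to compounds in culture and cytotoxicity was measured in vitro.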

[3] = test system: HT-29; experiment: Cytotoxicity against human HT-29 cells; how it was run: as §1

Structure (SMILES): C=C1CC[C@@H]2O[C@@]2(C)CC[C@H]2[C@H]1C(=O)O[C@@]2(/C=C/C=C(C)C)CO
- EC50 [1]: 18.8 µg/mL (≈ 56.6 µM)
- EC50 [2]: 3.66 µg/mL (≈ 11 µM)
- EC50 [3]: 5.33 µg/mL (≈ 16 µM)

Structure (SMILES): C=C1CC/C=C(\C)CC[C@@H]2/C(=C\CC3OC3(C)C)COC(=O)[C@@H]12 (stereo partly specified)
- EC50 [1]: 11.2 µg/mL (≈ 35.4 µM)
- EC50 [2]: 2.87 µg/mL (≈ 9.07 µM)
- EC50 [3]: 21.1 µg/mL (≈ 66.7 µM)

Structure (SMILES): C=C1CC[C@@H]2/C(=C\C=C\C(C)(C)O)COC(=O)[C@H]2C(=C)CCC1OO (stereo partly specified)
- EC50 [1]: 4.77 µg/mL (≈ 13.7 µM)
- EC50 [2]: 0.04 µg/mL (≈ 0.115 µM)
- EC50 [3]: 8.31 µg/mL (≈ 23.8 µM)

Structure (SMILES): C=C1CC/C=C(\C)CC[C@@H]2/C(=C\C=C\C(C)(C)O)CO[C@H](O)[C@@H]12
- EC50 [1]: 4.85 µg/mL (≈ 15.2 µM)
- EC50 [2]: 3.45 µg/mL (≈ 10.8 µM)
- EC50 [3]: 12.9 µg/mL (≈ 40.5 µM)

Structure (SMILES): C=C1CC[C@@H]2O[C@@]2(C)CC[C@@H]2/C(=C\CC3OC3(C)C)COC(=O)[C@@H]12 (stereo partly specified)
- EC50 [1]: 11.6 µg/mL (≈ 34.9 µM)
- EC50 [2]: 3.35 µg/mL (≈ 10.1 µM)
- EC50 [3]: 7.77 µg/mL (≈ 23.4 µM)

Structure (SMILES): C=C1CC/C=C(\C)CC[C@@H]2/C(=C\C=C\C(C)(C)O)[C@@H](OC)O[C@H](OC)[C@@H]12 [XENIBECIN]
- EC50 [1]: 13.4 µg/mL (≈ 37 µM)
- EC50 [2]: 3.96 µg/mL (≈ 10.9 µM)
- EC50 [3]: 12.5 µg/mL (≈ 34.5 µM)

Structure (SMILES): C=C1CC[C@@H]2O[C@@]2(C)CC[C@H](/C(=C\CC2OC2(C)C)COC(C)=O)[C@H]1C(=O)OC (stereo partly specified) [XENITACIN]
- EC50 [1]: 3.26 µg/mL (≈ 8.02 µM)
- EC50 [2]: 1.09 µg/mL (≈ 2.68 µM)
- EC50 [3]: 1.12 µg/mL (≈ 2.76 µM)

Reference: ChEMBL document CHEMBL1150164, “New cytotoxic xenia diterpenoids from the Formosan soft coral Xenia umbellata” (2002)
